The list is not random: actives were taken first. Their share in the collection is about 0.94%.
GC-B act: GC-B (human) receptor activation. HEK293-GC-B cells, CNP EC30, cGMP TR-FRET; 0% at EC30 CNP, 100% saturating CNP. activation, % at 10 µM. 370,000 compounds, 0.11% hits. AID 1920062;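 active = activation at 10 µM reaching about 35% in either raw or pattern-adjusted values, limit read from the data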
Target sequence (P20594 whole entry, looked up): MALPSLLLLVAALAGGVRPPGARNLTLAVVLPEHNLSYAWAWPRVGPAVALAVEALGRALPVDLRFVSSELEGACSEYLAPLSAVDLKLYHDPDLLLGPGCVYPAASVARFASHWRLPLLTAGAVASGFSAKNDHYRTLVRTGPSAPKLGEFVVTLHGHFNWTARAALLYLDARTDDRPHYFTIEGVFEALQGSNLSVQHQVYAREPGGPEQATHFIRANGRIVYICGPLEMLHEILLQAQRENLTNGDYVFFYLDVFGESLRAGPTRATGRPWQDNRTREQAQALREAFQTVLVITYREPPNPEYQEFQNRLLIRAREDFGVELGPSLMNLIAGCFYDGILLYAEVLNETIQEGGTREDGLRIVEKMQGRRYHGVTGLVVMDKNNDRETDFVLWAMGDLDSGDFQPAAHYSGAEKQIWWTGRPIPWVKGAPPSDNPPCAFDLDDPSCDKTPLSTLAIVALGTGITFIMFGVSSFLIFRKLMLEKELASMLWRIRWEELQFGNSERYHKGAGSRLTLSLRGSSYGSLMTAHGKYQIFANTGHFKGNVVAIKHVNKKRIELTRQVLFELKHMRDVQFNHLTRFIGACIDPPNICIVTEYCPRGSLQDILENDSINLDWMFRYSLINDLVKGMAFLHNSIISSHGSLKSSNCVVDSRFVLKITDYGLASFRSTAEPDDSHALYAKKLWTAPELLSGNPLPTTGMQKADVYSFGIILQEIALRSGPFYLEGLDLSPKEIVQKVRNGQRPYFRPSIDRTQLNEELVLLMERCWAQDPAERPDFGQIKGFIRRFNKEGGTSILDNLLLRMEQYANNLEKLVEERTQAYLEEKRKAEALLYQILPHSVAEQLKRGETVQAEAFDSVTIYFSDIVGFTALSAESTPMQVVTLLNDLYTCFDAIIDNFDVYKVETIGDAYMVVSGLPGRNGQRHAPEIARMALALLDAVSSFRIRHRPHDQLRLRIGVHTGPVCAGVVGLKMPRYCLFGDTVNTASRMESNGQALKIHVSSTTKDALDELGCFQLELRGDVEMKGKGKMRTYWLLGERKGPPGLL
GalR3 antagonist: antagonists of human GalR3; O60755; HEK293 GalR3-CNG cAMP membrane potential fluorescence; galR3 body fused to GalR1 C-terminus; inhibition, % at 3 µM; 360,000 compounds, 0.44% hits; AID 651719;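 active = inhibition above the screen-wide average plus 3 SD, cut at about 13% in these data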;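 note: forskolin and galanin both at EC90 stimulate the cells; cAMP rise reported by CNG channel membrane potential dye signal; 0% = forskolin plus galanin with DMSO and 100% = forskolin alone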
GC-A act: GC-A (human) enzyme activation | P16066 | HEK293 GC-A cells, cGMP TR-FRET, EC30 ANP; 0% at EC30 ANP, 100% saturating ANP | activation, % at 10 µM | 370,000 compounds, 0.14% hits | AID 1671463; in the data active = activation above about 40%
Arr AP2 block: blocks beta-arrestin peptide binding to AP2 adaptin; inhibition, % at 10 µM; FITC-arrestin peptide / GST-AP2 beads, flow cytometry; AP2 beta2 appendage carries R879A mutation; AID 504490; 340,000 compounds, 0.31% hits;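 active = inhibition above a set limit, near 3 SD of compounds lacking own fluorescence, cut at about 54% in these data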;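 note: plate controls were DMSO wells for no effect and 5 µM unlabelled arrestin peptide for full effect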
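test system = AP2 appendage R879A on GSH beads | buffer or medium = PBS plus Tween 20 (0.05%) and BSA (0.1%) | incubation = 12 min plus 1 h, RT | detection = bead flow cytometry, FITC channel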
* = called active by the depositor; x = no result shown.

SMILES	GC-B act	GalR3 antagonist	GC-A act	Arr AP2 block
COc1ccc(-c2[nH]ncc2-c2ccc(Cl)cc2)c(O)c1	-8.2	-4.2	19.2	8.8
COC(=O)c1cc(OC)c(OC)cc1NC(=O)C(C)Sc1ccc(C)cc1 (centres undefined)	-14.7	-3.5	-12.1	21.8
COc1cccc(-c2cc(C(=O)Nc3ccncc3)c3ccccc3n2)c1	4.4	0.9	7.9	-29.2
CCOc1cc(N2CCOCC2)c(OCC)cc1NC(=O)Cn1[nH]c(=O)c2ccccc2c1=O	35.7*	-4.2	25.9	8.9
CCCOc1ccc(/C=C2/C(=O)ON=C2C)cc1Cl	16.1	-12.0	44.6*	-10.3
c1ccc(CN2CCC(Nc3ncnc4sccc34)CC2)cc1	1.7	2.5	-1.6	19.3
CCCCCCCCSC1=CC(=O)C(OC)=C(OC)C1=O	8.4	-2.9	45.2*	x
COc1ccc(N2CCN(CCCNC(=O)Cn3c(=O)c4cccn4c4c(C)ccnc43)CC2)cc1	-12.9	x	-5.1	x
COCc1cc(N2CCNC[C@@H]2C)ccc1N1CCN(Cc2ccccc2)[C@@H](C)C1	6.3	-8.2	-0.2	x
CC(NC(=O)COC(=O)COc1ccc(C(=O)c2ccccc2)cc1)c1ccccc1 (centres undefined)	7.8	-3.5	65.1*	15.3
N#CC1=C(N)Oc2cc(O)ccc2C1c1ccccc1 (centres undefined)	-0.3	-2.8	57.0*	4.8
CC(=O)c1nn(-c2ccccc2)cc1C(=O)c1ccc(C)cc1	7.3	-0.2	6.5	0.6
COC(=O)[C@]12C[C@H](CC(=O)N3CCCCC3)C(=O)N(Cc3ccccc3)C1=C[C@H](C(C)C)O[C@@H]2C1CC1	-1.5	0.9	-2.5	x
O=[N+]([O-])c1ccccc1/C=C/C=Nn1c(-c2ccc(F)cc2)n[nH]c1=S	-4.7	x	-1.5	x
Cn1c(=O)[nH]c(=O)c2c1nc(NC1CCCC1)n2Cc1ccccc1	31.6	-1.8	43.8*	-0.8
CCN1C(=O)c2cccc3c(NC(=O)c4ccc(S(=O)(=O)N5CCOCC5)cc4)ccc1c23	12.3	2.6	7.5	-8.4
O=C1C=C(c2ccc3[nH]ccc3c2)C[C@@H](c2ccc(F)cc2)C1	35.5*	-6.2	2.7	5.3
CCCCOc1ccc(Br)cc1CSC(=N)N	-22.7	23.1*	-36.0	6.1
CCNC(=O)NC(=O)C(C)OC(=O)c1oc2ccc(OC)cc2c1C (centres undefined)	1.3	-3.0	1.2	0.1
O=C(Nc1nc2ccc(Cl)cc2s1)c1cccc(N2C(=O)CCC2=O)c1	-4.9	-2.9	73.7*	28.4
COc1cccc(-c2cc(C(F)(F)F)n3ncc(C(=O)NCC4CCCO4)c3n2)c1 (centres undefined)	45.7*	-6.1	35.2	-10.4
NC(=O)c1cccc(-c2coc3c(C(=O)NC4CCCCC4)cccc23)c1	35.5*	-5.8	29.9	x
CCCC1CC(C)(/C(C)=N\NC(N)=S)OC1=O (centres undefined)	9.1	-0.1	3.5	55.5*
COc1ccc(C2c3c(-c4ccccc4O)n[nH]c3C(=O)N2Cc2ccco2)cc1OC (centres undefined)	-12.0	-8.2	-28.0	16.5
Brc1cccc(OCCSc2ncccn2)c1	2.2	-6.9	6.1	1.1
SMILES	GC-B act	GalR3 antagonist	GC-A act	Arr AP2 block
O=C1c2ccccc2C(Nc2ccccc2)N1Cc1ccc2c(c1)OCO2 (centres undefined)	-6.8	-3.6	61.6*	-2.2
COc1ccc2c(c1)[C@@]1(OCCC=C[C@H]1C)C(=O)N2Cc1ccc(Br)cc1	-3.5	-9.4	4.4	x
Cc1ccc(S(=O)(=O)c2nnn3c2nc(Nc2cccc(C)c2)c2ccccc23)cc1	50.0*	-3.6	49.1*	-3.9
CC(=O)Nc1ccc2oc(-c3cc(F)c(F)cc3Cl)nc2c1	-8.1	2.4	57.7*	14.4
O=C(CCc1ccccc1)Nc1ccccc1[N+](=O)[O-]	10.5	-9.3	1.5	11.6
CC(=O)Nc1ccc(Nc2nc(C)c([N+](=O)[O-])c(Nc3ccccc3)n2)cc1	58.5*	-3.4	55.9*	10.3
O=C1CC(Sc2nnnn2-c2ccccc2)C(=O)N1c1cccc(Cl)c1 (centres undefined)	36.4*	-6.5	29.1	31.2
CCOC(=O)COc1ccc(/C=C2\NC(=S)N(CC)C2=O)cc1	50.6*	-12.9	43.8*	-15.1

Screening data (PubChem)
